Measurements published in ChEMBL document CHEMBL1127414 (J Med Chem, 1994).
Values after ≈ are worked out from the molar mass of the structure shown. Active and inactive are the calls of the source. No cut-off for these calls is given here.

Columns and labels:
Candida tropicalis = experiment: Concentration required to inhibit growth of MY 1012 strain of Candida tropicalis; format: functional
Outline: (§1)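 Broth microdilution against a panel of clinically relevant fungal strains. Read-out was the minimum fungicidal concentration in μg/mL.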

[1] = tested on: squalene synthase (Saccharomyces cerevisiae); experiment: compound required to inhibit 50% activity of yeast squalene synthase enzyme relative to control (L-694,599).
Cryptococcus neoformans [2] = experiment: Concentration required to inhibit growth of MY 2061 strain of Cryptococcus neoformans; format: functional; outline: as §1
Trichophyton benhamiae = experiment: Concentration required to inhibit growth of MF 4864 strain of Trichophyton mentagrophytes; format: functional, Arthroderma benhamiae; outline: as §1
Mus musculus [3] = experiment: Tested for its ability to inhibit the incorporation of [5-3H]-mevalonolactone into cholesterol by in vivo mouse assay by peroral administration at a dose of 40 mg/kg; format: functional; details: route oral
Outline: (§2)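 Female Swiss Webster mice (~25 g), six per group, dosed po by gavage with inhibitor suspended in 5% emulphor. 30 min later, 0.5 μCi/mouse [5-3H]mevalonolactone in saline given sc. Livers removed 30 min after that and saponified in KOH/EtOH overnight at 55 °C, then petroleum-ether extracted. Nonsaponifiable dpm counted. Compounds first tested at a single dose (typically 12 or 24 mg/kg).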

Candida parapsilosis = experiment: Concentration required to inhibit growth of MY 1010 strain of Candida parapsilosis; format: functional; details: Lodderomyces parapsilosis; outline: as §1
HepG2 [4] = experiment: Concentration required to inhibit cholesterol synthesis in Hep G2 cells; format: functional, cell-based; details: Homo sapiens
Outline: (§3)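 Hep G2 cells held 2 days in lipoprotein-depleted FBS to stimulate sterol synthesis, then given inhibitor in serum-free medium for 2 h. 15 μCi [5-3H]mevalonate (0.2 mCi/mmol) added for 1 h. Cells washed and saponified, and radioactivity counted by scintillation.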

Squalene synthase [5] = biological target: T1, Squalene synthase (Rattus norvegicus, UniProt Q02769); experiment: Tested for inhibition against squalene synthase enzyme in rat liver
T1 sequence (Q02769 whole entry): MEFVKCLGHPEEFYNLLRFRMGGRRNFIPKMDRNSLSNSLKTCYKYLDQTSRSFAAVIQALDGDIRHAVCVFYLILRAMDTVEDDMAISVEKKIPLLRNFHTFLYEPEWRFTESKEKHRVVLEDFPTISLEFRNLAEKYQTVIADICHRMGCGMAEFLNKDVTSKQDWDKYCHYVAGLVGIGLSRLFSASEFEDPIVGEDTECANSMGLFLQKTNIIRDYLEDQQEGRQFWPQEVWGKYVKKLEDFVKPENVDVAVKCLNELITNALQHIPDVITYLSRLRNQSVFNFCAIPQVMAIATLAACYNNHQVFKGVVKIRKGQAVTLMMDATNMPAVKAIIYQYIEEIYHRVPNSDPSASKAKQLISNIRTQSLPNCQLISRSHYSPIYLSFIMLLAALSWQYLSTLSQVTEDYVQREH

Candida albicans [6] = experiment: Concentration required to inhibit growth of MY 1750 strain of Candida albicans; format: functional; outline: as §1
Aspergillus fumigatus = experiment: Concentration required to inhibit growth of MF 4839 strain of Aspergillus fumigatus; format: functional; outline: as §1
Cryptococcus neoformans [7] = experiment: Concentration required to inhibit growth of MY 1051 strain of Cryptococcus neoformans; format: functional; outline: as §1
Candida albicans [8] = experiment: Concentration required to inhibit growth of MY 1055 strain of Candida albicans; format: functional; outline: as §1
HepG2 [9] = experiment: Concentration required to inhibit cholesterol synthesis in Hep G2 cells relative to control (IC50 of L-694,599); format: functional, Homo sapiens; outline: as §3
[10] = biological target: T2, Squalene synthase (Rattus norvegicus) (UniProt Q02769); experiment: concentration required to inhibit rat liver squalene synthase enzyme relative to control (L-694,599)
T2 sequence (whole entry): T1 sequence (Q02769 whole entry)
Outline: (§4)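 Enzyme from rat liver. […] Inhibitors added in DMSO (0.3% final) as 3-fold serial dilutions, usually up to 30 ng/mL (about 40 nM). IC50 read from % inhibition vs log concentration.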

Squalene synthase [11] = biological target: T1, Squalene synthase; experiment: Concentration required for inhibition of rat liver squalene synthase enzyme at 161 nM; NA = not active
Mus musculus [12] = experiment: Tested for its ability to inhibit the incorporation of [5-3H]-mevalonolactone into cholesterol by in vivo mouse assay by peroral administration at dose 100 mg/kg; format: functional; details: route oral; outline: as §2
Mus musculus [13] = experiment: Tested for its ability to inhibit the incorporation of [5-3H]-mevalonolactone into cholesterol by in vivo mouse assay by peroral administration not active at dose 40 mg/kg; NA = Not active; format: functional, organism-based; design: dose 40 mg/kg; outline: as §2
Mus musculus [14] = experiment: Tested for its ability to inhibit the incorporation of [5-3H]-mevalonolactone into cholesterol by in vivo mouse assay by peroral administration at a dose of 6 mg/kg; format: functional; details: route oral; outline: as §2
[15] = biological target: T3, Squalene synthase (Mus musculus) (UniProt P53798); experiment: Tested for the effective dose required for the incorporation of [5-3H]-mevalonolactone into cholesterol by in vivo mouse assay by peroral administration; format: functional, organism-based; outline: as §2
T3 sequence (whole entry): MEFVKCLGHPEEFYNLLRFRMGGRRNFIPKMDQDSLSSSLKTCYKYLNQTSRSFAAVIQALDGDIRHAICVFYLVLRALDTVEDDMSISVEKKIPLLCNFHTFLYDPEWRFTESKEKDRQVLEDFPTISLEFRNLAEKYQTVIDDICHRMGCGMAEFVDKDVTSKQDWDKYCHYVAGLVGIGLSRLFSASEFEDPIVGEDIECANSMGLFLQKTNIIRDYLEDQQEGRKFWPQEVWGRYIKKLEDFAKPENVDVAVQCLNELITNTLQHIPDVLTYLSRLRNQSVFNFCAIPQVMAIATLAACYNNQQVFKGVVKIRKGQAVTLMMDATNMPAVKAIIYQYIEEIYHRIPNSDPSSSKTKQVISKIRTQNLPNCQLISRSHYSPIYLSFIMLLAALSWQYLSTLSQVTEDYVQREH

Squalene synthase [16] = biological target: T1, Squalene synthase; experiment: Concentration required for inhibition of rat liver squalene synthase enzyme at 161 nM; Not active
[17] = biological target: T2, Squalene synthase (Rattus norvegicus); experiment: Concentration required to inhibit rat liver squalene synthase enzyme relative to control (L-694,599); outline: as §4
HepG2 [18] = experiment: Concentration of compound required to inhibit cholesterol synthesis in Hep G2 cells relative to control (IC50 of L-694,599); format: functional, Homo sapiens; outline: as §3
Mus musculus [19] = experiment: Ability to inhibit the incorporation of [5-3H]-mevalonolactone into cholesterol by in vivo mouse assay by peroral administration at a dose of 24 mg/kg; format: functional; details: route oral; outline: as §2

Row | Compound | MFC (Candida tropicalis) [µg/mL] | MFC (Cryptococcus neoformans [2]) [µg/mL] | MFC (Trichophyton benhamiae) [µg/mL] | MFC (Candida parapsilosis) [µg/mL] | IC50 (HepG2 [4]) [nM] | IC50 (Squalene synthase [5]) [nM] | MFC (Candida albicans [6]) [µg/mL] | MFC (Aspergillus fumigatus) [µg/mL] | MFC (Cryptococcus neoformans [7]) [µg/mL] | MFC (Candida albicans [8]) [µg/mL] | also measured
1 | C=C(CCC12OC(C(=O)O)C(O)(C(=O)O)C(C(=O)O)(O1)[C@H](OCCCCCCCCCCCC)[C@H]2O)[C@@H](OC(C)=O)[C@H](C)Cc1ccccc1 (stereo partly drawn) | 64 (≈ 90.5 µM) | 0.12 (≈ 0.17 µM) | 1 (≈ 1.41 µM) | 8 (≈ 11.3 µM) | 1600 | 0.12 | 32 (≈ 45.3 µM) | 0.5 (≈ 0.707 µM) | 0.5 (≈ 0.707 µM) | 4 (≈ 5.66 µM) | Relative activity [1]: 9.26; inhibition in vivo at 40 mg/kg (Mus musculus [3]): 26%; Relative activity (HepG2 [9]): 5.62; Relative activity [10]: 2.5
2 | C=C(CCC12OC(C(=O)O)C(OCCCCCCCCCCCOc3ccccc3)(C(=O)O)C(C(=O)O)(O1)[C@H](OCCCCCCCCCCCOc1ccccc1)[C@H]2O)[C@@H](OC(C)=O)[C@H](C)Cc1ccccc1 (stereo partly drawn) |  |  |  |  |  |  |  |  |  |  | IC50 (Squalene synthase [11]): Not Active
3 | C=C(CCC12OC(C(=O)O)C(O)(C(=O)O)C(C(=O)O)(O1)[C@H](OC(=O)/C=C/[C@@H](C)C[C@@H](C)CC)[C@H]2O)[C@@H](OC(C)=O)[C@H](C)Cc1ccccc1 (stereo partly drawn) [ZARAGOZIC ACID A] | 2 (≈ 2.9 µM) | 1 (≈ 1.45 µM) | 4 (≈ 5.79 µM) | 8 (≈ 11.6 µM) | 6000 |  | 8 (≈ 11.6 µM) | 32 (≈ 46.3 µM) | 1 (≈ 1.45 µM) | 16 (≈ 23.2 µM) | inhibition in vivo at 100 mg/kg (Mus musculus [12]): 50%; inhibition (Mus musculus [13]): inactive
4 | C=C(CCC12OC(C(=O)O)C(O)(C(=O)O)C(C(=O)O)(O1)[C@H](O/C(S)=N/C(C)C)[C@H]2O)[C@@H](OC(C)=O)[C@H](C)Cc1ccccc1 (stereo partly drawn) |  |  |  |  |  |  |  |  |  |  | inhibition in vivo at 6 mg/kg (Mus musculus [14]): 9%; Relative activity [10]: 0.01; ED50 [15]: > 6 mg/kg
5 | C=C(CCC12OC(C(=O)O)C(OCCC)(C(=O)O)C(C(=O)O)(O1)[C@H](OCCC)[C@H]2O)[C@@H](OC(C)=O)[C@H](C)Cc1ccccc1 (stereo partly drawn) |  |  |  |  |  |  |  |  |  |  | IC50 (Squalene synthase [16]): Not Active
6 | C=C(CCC12OC(C(=O)O)C(O)(C(=O)O)C(C(=O)O)(O1)[C@H](OC(=O)CCCCCCC)[C@H]2O)[C@@H](OC(C)=O)[C@H](C)Cc1ccccc1 (stereo partly drawn) |  |  |  |  | 9600 | 0.66 |  |  |  |  | Relative activity [17]: 0.17; Relative activity (HepG2 [18]): 0.57
7 | C=C(CCC12OC(C(=O)O)C(O)(C(=O)O)C(C(=O)O)(O1)[C@H](OC(=O)OCCCCCCCCCC)[C@H]2O)[C@@H](OC(C)=O)[C@H](C)Cc1ccccc1 (stereo partly drawn) | 2 (≈ 2.77 µM) | 0.25 (≈ 0.346 µM) | < 0.06 | 2 (≈ 2.77 µM) | 2400 |  | 16 (≈ 22.1 µM) | 2 (≈ 2.77 µM) | 8 (≈ 11.1 µM) | 8 (≈ 11.1 µM) | inhibition in vivo at 24 mg/kg (Mus musculus [19]): 28%
8 | C=C(CCC12OC(C(=O)O)C(O)(C(=O)O)C(C(=O)O)(O1)[C@H](OCCCCCCCCCCCOc1ccccc1)[C@H]2O)[C@@H](OC(C)=O)[C@H](C)Cc1ccccc1 (stereo partly drawn) |  |  |  |  | 1300 | 0.06 |  |  |  |  | Relative activity [17]: 2; Relative activity (HepG2 [18]): 6.38
